{"source": "the EternaBench riboswitch data", "test_system": "MS2 coat protein", "assay": "apparent Kd, MS2 coat protein; higher = weaker binding; RNA-MaP array; FMN 200 µM where present", "summary_of_the_method": "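Apparent Kd: the median of filtered binding-curve fits from single clusters. Designs were transcribed on Illumina sequencing-chip clusters by stalled E. coli RNA polymerase and titrated with SNAP-549-labelled MS2 coat protein from 0.7 or 1.5 nM, doubling to 3 µM, in 100 mM Tris-HCl pH 7.5, 80 mM KCl, 4 mM MgCl2, BSA, DTT, yeast tRNA and Tween-20. Each series ran without and then with constant ligand, and green signal was normalised to red-channel RNA signal and control-cluster median Fmax.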", "key": {"[1]": {"conditions": "designed as: ON switch for flavin mononucleotide, no ligand"}, "[2]": {"conditions": "ligand present: flavin mononucleotide, designed as: ON switch for flavin mononucleotide"}, "[3]": {"conditions": "designed as: OFF switch for flavin mononucleotide, no ligand"}, "[4]": {"conditions": "ligand present: flavin mononucleotide, designed as: OFF switch for flavin mononucleotide"}}}
{"sequence": "CAAUCUCAGAUAGGAUAUAUAGGAUAACUUAAGACCUAACAUGAGGAUCACCCAUGUGAUUAUUCGUAGAAGGAUCAUUGAACC", "values": [{"measurement": "apparent Kd", "setting": "[1]", "value": 205, "unit": "nM"}, {"measurement": "apparent Kd", "setting": "[2]", "value": 190, "unit": "nM"}]}
{"sequence": "GUCCUUAGCGAGGAUAUCGGGCGGGUUUUUGUUUGAGAAGGCGUGACAUGAGGAUCACCCAUGUGGCGCGUGGG", "values": [{"measurement": "apparent Kd", "setting": "[3]", "value": 39.2, "unit": "nM"}, {"measurement": "apparent Kd", "setting": "[4]", "value": 69.7, "unit": "nM"}]}
{"sequence": "CGCUACGUUUCGUAGCAGUGUCAUCGAGAAGGCCCUGACAUGAGGAUCACCCAUGUUGUUACAUGGGAGGAUAUCGAUGAUACG", "values": [{"measurement": "apparent Kd", "setting": "[1]", "value": 13, "unit": "nM"}, {"measurement": "apparent Kd", "setting": "[2]", "value": 5.4, "unit": "nM"}]}
{"sequence": "AGGGUAGACGUAGGAUAUACGGAAUGAAUGAAAGUAGAAGGAUGACAUGAGGAUCACCCAUGUGAAAUGAAAUGAUGAAGGGUG", "values": [{"measurement": "apparent Kd", "setting": "[3]", "value": 579, "unit": "nM"}, {"measurement": "apparent Kd", "setting": "[4]", "value": 510, "unit": "nM"}]}
{"sequence": "AAAAAGGCAGGAUAUACAUGAGGAUCACCCAUGUAAAGAAAGAAAGAAGAAAGGGAAAGUAGAAGGGCCAAAAA", "values": [{"measurement": "apparent Kd", "setting": "[3]", "value": 38.2, "unit": "nM"}, {"measurement": "apparent Kd", "setting": "[4]", "value": 46, "unit": "nM"}]}
{"sequence": "UCAUAUAUACAAGGAUAUCAAUUAUUUACACAUCCUACAUGAGGAUCACCCAUGUUUUAAUAUUUUGAGAAGGUGUAAUGUCGG", "values": [{"measurement": "apparent Kd", "setting": "[1]", "value": 24, "unit": "nM"}, {"measurement": "apparent Kd", "setting": "[2]", "value": 30.7, "unit": "nM"}]}
{"sequence": "GGUUCCAACACAGGAUAUGCUAUCCUUUGGGUAGCAGAAGGGUGAAACAUGAGGAUCACCCAUGUGGAGCCAGGGCGUGAGCCC", "values": [{"measurement": "apparent Kd", "setting": "[1]", "value": 593, "unit": "nM"}, {"measurement": "apparent Kd", "setting": "[2]", "value": 63.1, "unit": "nM"}]}
{"sequence": "GGUGGACAUGAGGAUCACCCAUGUGAGGAUAUCGGCUGGUACGUGUUGGCUGGCUUCUCGAGAAGGCACAUAGU", "values": [{"measurement": "apparent Kd", "setting": "[3]", "value": 64.7, "unit": "nM"}, {"measurement": "apparent Kd", "setting": "[4]", "value": 75.4, "unit": "nM"}]}
{"sequence": "UCUGCAUAGUCAGGAUAUGCAAAGUAAGCUAUGGAAACAUAGCUUACAACAUGAGGAUCACCCAUGUAGAAGGGACUGUGCAGA", "values": [{"measurement": "apparent Kd", "setting": "[3]", "value": 14.1, "unit": "nM"}, {"measurement": "apparent Kd", "setting": "[4]", "value": 13, "unit": "nM"}]}
{"sequence": "CAGUUCUGAGGAUAUCCACCCUCCUACAUGAGGAUCACCCAUGUUUCCCUCUGGGCUUUCGGAGAAGGCAGUUAUC", "values": [{"measurement": "apparent Kd", "setting": "[3]", "value": 52.5, "unit": "nM"}, {"measurement": "apparent Kd", "setting": "[4]", "value": 43.6, "unit": "nM"}]}
{"sequence": "GGGUACAUCGGAGGAUAUCAUGUAAAUACAUGAGGAUCACCCAUGUGGAUGGAGACAUCGGAGAUUGAGAAGGCCGAUGUACCG", "values": [{"measurement": "apparent Kd", "setting": "[1]", "value": 10.9, "unit": "nM"}, {"measurement": "apparent Kd", "setting": "[2]", "value": 5.56, "unit": "nM"}]}
{"sequence": "AAAUUUAACGAAGGAUAUGGAUACAUGAGGAUCACCCAUGUAUAUUUUGUGAUCUUGUUUAAGAUCCAGAAGGUCGUAUACAUA", "values": [{"measurement": "apparent Kd", "setting": "[3]", "value": 24, "unit": "nM"}, {"measurement": "apparent Kd", "setting": "[4]", "value": 56.1, "unit": "nM"}]}
{"sequence": "UGGUACUAGGGAGGAUAUGGGUAGAUACAUGAGGAUCACCCAUGUUUAAGAAUGCCGAGAGGCAACUAGAAGGCCCUAGUACCU", "values": [{"measurement": "apparent Kd", "setting": "[1]", "value": 549, "unit": "nM"}, {"measurement": "apparent Kd", "setting": "[2]", "value": 319, "unit": "nM"}]}
{"sequence": "AGUACCAUGUAGAAGGGAUAUCUGAUUCAGAUAUCAGGAUAUACAUGAGGAUCACCCAUGUAAAUGUACUCCACGAAAGUGGAA", "values": [{"measurement": "apparent Kd", "setting": "[3]", "value": 22.1, "unit": "nM"}, {"measurement": "apparent Kd", "setting": "[4]", "value": 63.8, "unit": "nM"}]}
{"sequence": "GACUGCCGAGGAUAUACAUGAGGAUCACCCAUGUGCUUCAGCAUUUAAUAAUGCAUGGGUAGAAGGCGGUAGUC", "values": [{"measurement": "apparent Kd", "setting": "[3]", "value": 42.8, "unit": "nM"}, {"measurement": "apparent Kd", "setting": "[4]", "value": 74.6, "unit": "nM"}]}
{"sequence": "AUAAACGAUCAGGAUAUAUCAAAUCAUAGCUUGAUAGAAGGGAUCACAUGAGGAUCACCCAUGUGAUCUUCUUA", "values": [{"measurement": "apparent Kd", "setting": "[3]", "value": 14, "unit": "nM"}, {"measurement": "apparent Kd", "setting": "[4]", "value": 15.8, "unit": "nM"}]}
{"sequence": "UCGAUCGGAGGAUAUACUAAUACAACUACUGAAGUGUCAAAACAUGAGGAUCACCCAUGUAGAAGGCCGAUAUA", "values": [{"measurement": "apparent Kd", "setting": "[3]", "value": 21.8, "unit": "nM"}, {"measurement": "apparent Kd", "setting": "[4]", "value": 24.3, "unit": "nM"}]}
{"sequence": "ACAGAGCCUGACAUGAGGAUCACCCAUGUUAGAUUGUUAUGUCAGGAUAUUGUCUAGCAACUAGACAAGAAGGGACGCUCUGUG", "values": [{"measurement": "apparent Kd", "setting": "[1]", "value": 71.2, "unit": "nM"}, {"measurement": "apparent Kd", "setting": "[2]", "value": 8.88, "unit": "nM"}]}
{"sequence": "AAUAAGCUAGGAUAUACAUGAGGAUCACCCAUGUGAGGGCACGGCCGGCGCGUUUCCGGUAGAAGGAGUCAUAA", "values": [{"measurement": "apparent Kd", "setting": "[3]", "value": 34.5, "unit": "nM"}, {"measurement": "apparent Kd", "setting": "[4]", "value": 25.2, "unit": "nM"}]}
{"sequence": "CCGGAAACGGGUAGCCAGACAUGAGGAUCACCCAUGUGAUCAGAGGAUAUGGAUCCUAAUUGGAUCCAGAAGGCUGUCAGCUAC", "values": [{"measurement": "apparent Kd", "setting": "[1]", "value": 554, "unit": "nM"}, {"measurement": "apparent Kd", "setting": "[2]", "value": 74.8, "unit": "nM"}]}
{"sequence": "AAUAGUAUUGUAGGAUAUGUUAUUUUCUAACAUGAGGAUCACCCAUGUAAUAUAGGGUUGUUUCUACAGAAGGACAAUUUAUUA", "values": [{"measurement": "apparent Kd", "setting": "[1]", "value": 509, "unit": "nM"}, {"measurement": "apparent Kd", "setting": "[2]", "value": 387, "unit": "nM"}]}
{"sequence": "AAACUGUGAGGAUAUGGUGAGUAGUGCCUGAGCGCUGCUCACCAGAAGGCACAUGAGGAUCACCCAUGUAUAAC", "values": [{"measurement": "apparent Kd", "setting": "[3]", "value": 24.8, "unit": "nM"}, {"measurement": "apparent Kd", "setting": "[4]", "value": 62.1, "unit": "nM"}]}
{"sequence": "AUCAGCUUGUCAGGAUAUGCAUGUCAACGAAAGUUGACAAUCUUAAUAACAUGAGGAUCACCCAUGUAGAAGGGACGAGCUGAU", "values": [{"measurement": "apparent Kd", "setting": "[3]", "value": 17.1, "unit": "nM"}, {"measurement": "apparent Kd", "setting": "[4]", "value": 19.3, "unit": "nM"}]}
{"sequence": "ACUGUUUGAUUCCUCUUAUACAUGAGGAUCACCCAUGUUAUCGAGGAUAUGCAUUAGAGUGUUUAGCAGAAGGCGAUGUAAUUC", "values": [{"measurement": "apparent Kd", "setting": "[3]", "value": 5.89, "unit": "nM"}, {"measurement": "apparent Kd", "setting": "[4]", "value": 12.9, "unit": "nM"}]}
{"sequence": "AAAUCAGCAGGAUAUACGAUGUUAUGCUAGAUAGCGGGACCACAUGAGGAUCACCCAUGUAGAAGGGCUAGAUA", "values": [{"measurement": "apparent Kd", "setting": "[3]", "value": 35, "unit": "nM"}, {"measurement": "apparent Kd", "setting": "[4]", "value": 30.8, "unit": "nM"}]}
{"sequence": "UCCAAACCGUAGAAGGGUGACAUGAGGAUCACCCAUGUGCAGCAGCCGUGAACGGCCAUGCUGCCACAGGAUAUACGGAGGAGU", "values": [{"measurement": "apparent Kd", "setting": "[1]", "value": 28.9, "unit": "nM"}, {"measurement": "apparent Kd", "setting": "[2]", "value": 67.3, "unit": "nM"}]}
{"sequence": "CACAAGAAAGUCGAACGUGUAACGAGAAGGUCUACAUCACAACAUGAGGAUCACCCAUGUGAUAAGAAGGAUAUUGUUGCGCGG", "values": [{"measurement": "apparent Kd", "setting": "[3]", "value": 8.76, "unit": "nM"}, {"measurement": "apparent Kd", "setting": "[4]", "value": 8.32, "unit": "nM"}]}
